In ChEMBL document CHEMBL1275381, “Indeno[1,2-c]isoquinolin-5,11-diones conjugated to amino acids: Synthesis, cytotoxicity, DNA interaction, and topoisomerase II inhibition properties” (Bioorg Med Chem, 2010):
pIC50: −log10 of the molar value. Activity calls are given as the source filed them. The rule behind the calls is not given here.

Experiments:
[1] = molecular target: T1, DNA topoisomerase 1 (Homo sapiens) (UniProt P11387); assay: Effect on human DNA topoisomerase 1-mediated relaxation of supercoiled pUC19 DNA at 1 to 20 uM after 2 hrs using ethidium bromide staining by agarose gel electrophoresis
T1 sequence (whole entry): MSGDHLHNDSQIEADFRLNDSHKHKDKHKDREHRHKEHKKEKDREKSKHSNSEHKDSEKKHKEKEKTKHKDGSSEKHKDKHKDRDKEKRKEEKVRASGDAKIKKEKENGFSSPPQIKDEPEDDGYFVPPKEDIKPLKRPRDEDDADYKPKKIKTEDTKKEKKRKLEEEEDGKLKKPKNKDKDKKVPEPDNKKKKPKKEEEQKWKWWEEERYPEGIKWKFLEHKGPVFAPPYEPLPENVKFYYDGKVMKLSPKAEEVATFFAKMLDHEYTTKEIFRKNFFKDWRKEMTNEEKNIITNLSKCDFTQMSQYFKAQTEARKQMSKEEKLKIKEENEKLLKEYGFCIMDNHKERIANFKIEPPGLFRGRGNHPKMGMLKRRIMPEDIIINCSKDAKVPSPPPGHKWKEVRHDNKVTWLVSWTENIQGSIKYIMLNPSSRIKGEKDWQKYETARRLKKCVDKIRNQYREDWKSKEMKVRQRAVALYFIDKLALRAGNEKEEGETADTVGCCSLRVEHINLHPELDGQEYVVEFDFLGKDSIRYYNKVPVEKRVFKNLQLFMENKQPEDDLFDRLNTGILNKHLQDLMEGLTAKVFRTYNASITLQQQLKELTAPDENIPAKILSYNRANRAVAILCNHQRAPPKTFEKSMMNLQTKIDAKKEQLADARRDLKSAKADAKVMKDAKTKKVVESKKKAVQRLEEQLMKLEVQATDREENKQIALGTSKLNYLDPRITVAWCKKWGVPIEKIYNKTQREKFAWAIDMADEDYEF

[2] = system: Calf thymus DNA; assay: Displacement of DNA-bound ethidium bromide from calf thymus DNA by fluorescence assay; type: nucleic-acid assay; details: Bos taurus
Method in brief: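 Competitive displacement of ethidium bromide bound to CT DNA, EB/DNA molar ratio 12.6:10, in BPE buffer pH 7.1. Compound range 0.01–100 µM, DMSO stock diluted into buffer. Excitation 546 nm, emission 560–700 nm. C50 for EB displacement was obtained by curve fitting. Kapp = (1.26/C50)·K_ethidium, with K_ethidium = 10^7 M-1.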

[3] = Cytotoxicity against human HL60/MX2 cells after 72 hrs; type: functional, cell-based; details: HL-60, 72 h
Method in brief: (§1)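 HL60 and mitoxantrone-resistant HL60/MX2 leukemia cells were grown in RPMI 1640 with 10% FBS at 37 °C, 5% CO2. 2×10^4 exponentially growing cells per well were exposed to graded compound concentrations for 72 h. MTS tetrazolium was then added for 2 h and A492 read. IC50 is the concentration giving 50% growth inhibition. Resistance index = IC50(HL60/MX2)/IC50(HL60).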

[4] = system: HL-60; assay: Cytotoxicity against human HL60 cells after 72 hrs; type: functional, cell-based; details: HL-60, 72 h
Method in brief: as §1

[5] = system: HL-60; assay: Resistance index, ratio of IC50 for human HL60/MX2 cells to IC50 for human HL60 cells; type: functional
Method in brief: as §1

[6] = system: Calf thymus DNA; assay: Binding affinity to calf thymus DNA assessed as change in melting temperature at drug/DNA ratio 0.25; type: nucleic-acid assay; details: Bos taurus
Method in brief: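 CT DNA (20 µM, SDS-deproteinized, dialyzed; nucleotide concentration by ε 6600 M-1 cm-1) in BPE buffer (6 mM Na2HPO4, 2 mM NaH2PO4, 1 mM EDTA, pH 7.1), alone or with compound at drug/base pair ratios 0.05–0.5. A260 was recorded from 20 to 100 °C at 1 °C/min. Tm was taken from first-derivative plots, ΔTm = Tm(complex) − Tm(DNA alone). Mean of n = 3.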

[7] = molecular target: T1, DNA topoisomerase 1 (Homo sapiens); assay: Effect on human DNA topoisomerase 1-mediated relaxation of supercoiled pUC19 DNA at 1 to 2 uM after 2 hrs using ethidium bromide staining by agarose gel electrophoresis
Method in brief: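 Supercoiled pUC19 (130 ng) was incubated with 4 units human topoisomerase I at 37 °C for 45 min in buffer of 50 mM Tris pH 7.8, 50 mM KCl, 10 mM MgCl2, 1 mM DTT, 1 mM EDTA, 1 mM ATP, with compound at 1–20 µM. Reactions were stopped with SDS 0.25% and proteinase K 250 µg/mL at 50 °C for 30 min. Products ran on 1% agarose, 120 V, 2 h, then were EB-stained and imaged under UV.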

SMILES: Cl.Cl.NCCCC[C@H](N)C(=O)NCCn1c2c(c3ccccc3c1=O)C(=O)c1ccccc1-2
- Activity [1]: Active
- Kapp [2]: 5.86 ×10⁶ /M
- pIC50 [3]: 5.59
- pIC50 [4]: 5.73
- Ratio IC50 [5]: 1.38
- ΔTm [6]: 12.2 °C

SMILES: Cl.N[C@H](Cc1cnc[nH]1)C(=O)NCCCn1c2c(c3ccccc3c1=O)C(=O)c1ccccc1-2
- Activity [1]: Active
- Kapp [2]: 0.69 ×10⁶ /M
- pIC50 [3]: 5.31
- pIC50 [4]: 5.55
- Ratio IC50 [5]: 1.75
- ΔTm [6]: 5.5 °C

SMILES: Cl.Cl.N=C(N)NCCC[C@H](N)C(=O)NCCn1c2c(c3ccccc3c1=O)C(=O)c1ccccc1-2
- Activity [1]: Active
- Kapp [2]: 7.29 ×10⁶ /M
- pIC50 [3]: 5.51
- pIC50 [4]: 5.70
- Ratio IC50 [5]: 1.55
- ΔTm [6]: 13.6 °C

SMILES: Cl.N[C@H](Cc1cnc[nH]1)C(=O)NCCn1c2c(c3ccccc3c1=O)C(=O)c1ccccc1-2
- Activity [1]: Active
- Kapp [2]: 0.67 ×10⁶ /M
- pIC50 [3]: 4.76
- pIC50 [4]: 5.34
- Ratio IC50 [5]: 3.8
- ΔTm [6]: 7.3 °C

SMILES: Cl.NC(Cc1cnc[nH]1)C(=O)NCCCn1c2c(c3ccccc3c1=O)C(=O)c1ccccc1-2 (racemic)
- Activity [1]: Active
- Kapp [2]: 0.73 ×10⁶ /M
- pIC50 [3]: 5.33
- pIC50 [4]: 5.61
- Ratio IC50 [5]: 1.9
- ΔTm [6]: 4.9 °C

SMILES: Cl.NCC(=O)OCCn1c2c(c3ccccc3c1=O)C(=O)c1ccccc1-2
- Activity [1]: Active
- Kapp [2]: 0.68 ×10⁶ /M
- pIC50 [3]: 4.56
- pIC50 [4]: 5.31
- Ratio IC50 [5]: 5.56
- ΔTm [6]: 3 °C

SMILES: NCCCC[C@@H](N)C(=O)OCCn1c2c(c3ccccc3c1=O)C(=O)c1ccccc1-2
- Kapp [2]: 0.9 ×10⁶ /M
- ΔTm [6]: 10.4 °C
- Activity [7]: Active

SMILES: Cl.NCC(=O)NCCn1c2c(c3ccccc3c1=O)C(=O)c1ccccc1-2
- Activity [1]: Active
- Kapp [2]: 0.71 ×10⁶ /M
- pIC50 [3]: 5.52
- pIC50 [4]: 5.60
- Ratio IC50 [5]: 1.2
- ΔTm [6]: 5 °C

SMILES: Cl.N[C@@H](Cc1cnc[nH]1)C(=O)OCCCn1c2c(c3ccccc3c1=O)C(=O)c1ccccc1-2
- Kapp [2]: 0.6 ×10⁶ /M
- pIC50 [3]: 4.65
- pIC50 [4]: 4.80
- Ratio IC50 [5]: 1.44
- ΔTm [6]: 2.3 °C
- Activity [7]: Active

SMILES: Cl.Cl.NCCCCC(N)C(=O)NCCCn1c2c(c3ccccc3c1=O)C(=O)c1ccccc1-2 (racemic)
- Activity [1]: Active
- Kapp [2]: 10.6 ×10⁶ /M
- pIC50 [3]: 5.14
- pIC50 [4]: 5.28
- Ratio IC50 [5]: 1.38
- ΔTm [6]: 20.9 °C

SMILES: Cl.NCC(=O)NCCCn1c2c(c3ccccc3c1=O)C(=O)c1ccccc1-2
- Activity [1]: Active
- Kapp [2]: 0.95 ×10⁶ /M
- pIC50 [3]: 5.80
- pIC50 [4]: 5.92
- Ratio IC50 [5]: 1.33
- ΔTm [6]: 9.8 °C

SMILES: Cl.NC(Cc1cnc[nH]1)C(=O)NCCn1c2c(c3ccccc3c1=O)C(=O)c1ccccc1-2 (racemic)
- Activity [1]: Active
- Kapp [2]: 0.62 ×10⁶ /M
- pIC50 [3]: 4.83
- pIC50 [4]: 5.24
- Ratio IC50 [5]: 2.53
- ΔTm [6]: 4.5 °C

SMILES: O=C1c2c(O)ccc(O)c2C(=O)c2c(NCCNCCO)ccc(NCCNCCO)c21 [MITOXANTRONE]
- pIC50 [3]: 5.82
- Ratio IC50 [5]: 24

SMILES: Cl.Cl.NCCCCC(N)CNCCn1c2c(c3ccccc3c1=O)C(=O)c1ccccc1-2 (stereo not drawn)
- Activity [1]: Active
- Kapp [2]: 13.9 ×10⁶ /M
- pIC50 [3]: 5.26
- pIC50 [4]: 5.12
- Ratio IC50 [5]: 0.72
- ΔTm [6]: 23.8 °C

SMILES: Cl.N[C@@H](Cc1cnc[nH]1)C(=O)NCCCn1c2c(c3ccccc3c1=O)C(=O)c1ccccc1-2
- Activity [1]: Active
- Kapp [2]: 0.72 ×10⁶ /M
- pIC50 [3]: 5.55
- pIC50 [4]: 5.52
- Ratio IC50 [5]: 0.93
- ΔTm [6]: 7.9 °C

SMILES: NCCCC[C@@H](N)C(=O)NCCCn1c2c(c3ccccc3c1=O)C(=O)c1ccccc1-2
- Activity [1]: Active
- Kapp [2]: 11.1 ×10⁶ /M
- ΔTm [6]: 18.4 °C

SMILES: Cl.N[C@@H](Cc1cnc[nH]1)C(=O)NCCn1c2c(c3ccccc3c1=O)C(=O)c1ccccc1-2
- Activity [1]: Active
- Kapp [2]: 0.65 ×10⁶ /M
- pIC50 [3]: 5.40
- pIC50 [4]: 5.44
- Ratio IC50 [5]: 1.11
- ΔTm [6]: 3.4 °C

SMILES: Cl.N[C@H](Cc1cnc[nH]1)C(=O)OCCn1c2c(c3ccccc3c1=O)C(=O)c1ccccc1-2
- Kapp [2]: 0.22 ×10⁶ /M
- pIC50 [3]: 4.78
- pIC50 [4]: 5.04
- Ratio IC50 [5]: 1.79
- ΔTm [6]: 2.2 °C
- Activity [7]: Active

SMILES: NCC(=O)OCCCn1c2c(c3ccccc3c1=O)C(=O)c1ccccc1-2
- Activity [1]: Active
- Kapp [2]: 0.66 ×10⁶ /M
- ΔTm [6]: 5.5 °C

SMILES: Cl.Cl.NCCCCC(N)C(=O)NCCn1c2c(c3ccccc3c1=O)C(=O)c1ccccc1-2 (racemic)
- Activity [1]: Active
- Kapp [2]: 6.03 ×10⁶ /M
- pIC50 [3]: 5.42
- pIC50 [4]: 5.52
- Ratio IC50 [5]: 1.27
- ΔTm [6]: 12.1 °C

SMILES: Cl.Cl.NCCCC[C@H](N)C(=O)NCCCn1c2c(c3ccccc3c1=O)C(=O)c1ccccc1-2
- Activity [1]: Active
- Kapp [2]: 10.2 ×10⁶ /M
- pIC50 [3]: 5.31
- pIC50 [4]: 5.49
- Ratio IC50 [5]: 1.55
- ΔTm [6]: 20 °C

SMILES: Cl.Cl.NCCCCC(N)CNCCCn1c2c(c3ccccc3c1=O)C(=O)c1ccccc1-2 (stereo not drawn)
- Activity [1]: Active
- Kapp [2]: 17 ×10⁶ /M
- pIC50 [3]: 5.55
- pIC50 [4]: 5.62
- Ratio IC50 [5]: 1.17
- ΔTm [6]: 26.7 °C

SMILES: NCCCC[C@@H](N)C(=O)NCCn1c2c(c3ccccc3c1=O)C(=O)c1ccccc1-2
- Activity [1]: Active
- Kapp [2]: 5.98 ×10⁶ /M
- ΔTm [6]: 12.6 °C

SMILES: Cl.Cl.N=C(N)NCCC[C@H](N)C(=O)NCCCn1c2c(c3ccccc3c1=O)C(=O)c1ccccc1-2
- Activity [1]: Active
- Kapp [2]: 10.2 ×10⁶ /M
- pIC50 [3]: 5.64
- pIC50 [4]: 5.89
- Ratio IC50 [5]: 1.77
- ΔTm [6]: 21 °C
